High-throughput results: PubChem BioAssay, several laboratories
CSC inhib – cancer stem cell viability inhibitors, primary screen, luminescence. cancer stem cell-like cells viability. inhibition, % at 7.5 µM. 300,000 compounds, 1.1% hits; in the data active = inhibition above about 75%; tested in HMLE shEcad cells
SKKanGAS inh – S. pyogenes SKKanGAS growth inhibitors in kanamycin, primary screen, streptokinase expression inhibitor project, SKKanGAS strain, BacTiter-Glo luminescence; 6 h; inhibition, % at 7.5 µM; 300,000 compounds, 1.3% hits; AID 1662, 2009;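 active = mean replicate score, as percent of positive control median, at least 50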;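 also: strain carries kanamycin resistance gene driven by streptokinase promoter and grows in 40 µg/ml kanamycin; loss of luminescence reflects streptokinase promoter inhibition or plain growth inhibition; 0% = median of DMSO wells and 100% = positive control at its reference dose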
Beta cell apopt – inhibitors of cytokine-induced beta cell apoptosis, primary screen, luminescence; protection from apoptosis, % (test concentration not listed); 300,000 compounds, 0.8% hits; INS-1E cytokine-induced death, ATP luminescence, 48 h; percent of positive-control rescue, neutral wells zero;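 active = Every replicate reaches about 75%, or at least half do and their mean reaches it too, limit read from the data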;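 also: 0% = cytokine-treated negative control wells and 100% = positive control rescue; higher means more ATP so stronger rescue from cytokine killing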
L major viab – Leishmania major promastigote growth inhibition, primary screen | Leishmania major promastigotes, resazurin fluorescence viability | inhibition, % at 10 µM | 200,000 compounds, 9% hits; in the data active = inhibition above about 50%;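 also: promastigotes grown with compound for 44 hours at 28 °C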
Mdm2-MdmX inh – inhibitors of human Mdm2-MdmX association, primary screen, cell-based, luminescence, split luciferase, SaOS-2, uHTS; SaOS-2 split-luciferase Mdm2/MdmX complementation; inhibition, % at 8 µM; 330,000 compounds, 3% hits;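 active = inhibition of at least 50% at 8 µM in the primary screen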
Target sequence (O15151 whole entry, looked up): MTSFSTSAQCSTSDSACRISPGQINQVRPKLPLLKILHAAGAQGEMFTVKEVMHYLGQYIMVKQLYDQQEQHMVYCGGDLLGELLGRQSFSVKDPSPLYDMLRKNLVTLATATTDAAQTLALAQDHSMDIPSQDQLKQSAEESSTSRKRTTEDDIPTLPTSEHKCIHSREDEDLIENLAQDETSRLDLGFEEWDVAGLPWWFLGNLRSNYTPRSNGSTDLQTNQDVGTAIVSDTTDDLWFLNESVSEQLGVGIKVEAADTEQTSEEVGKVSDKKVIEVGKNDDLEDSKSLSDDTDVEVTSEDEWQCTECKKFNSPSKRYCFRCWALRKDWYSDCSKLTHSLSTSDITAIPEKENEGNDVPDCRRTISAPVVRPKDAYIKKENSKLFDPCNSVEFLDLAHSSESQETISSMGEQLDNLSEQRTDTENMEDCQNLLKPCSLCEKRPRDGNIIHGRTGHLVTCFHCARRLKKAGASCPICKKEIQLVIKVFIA
Target sequence (Q00987 whole entry, looked up): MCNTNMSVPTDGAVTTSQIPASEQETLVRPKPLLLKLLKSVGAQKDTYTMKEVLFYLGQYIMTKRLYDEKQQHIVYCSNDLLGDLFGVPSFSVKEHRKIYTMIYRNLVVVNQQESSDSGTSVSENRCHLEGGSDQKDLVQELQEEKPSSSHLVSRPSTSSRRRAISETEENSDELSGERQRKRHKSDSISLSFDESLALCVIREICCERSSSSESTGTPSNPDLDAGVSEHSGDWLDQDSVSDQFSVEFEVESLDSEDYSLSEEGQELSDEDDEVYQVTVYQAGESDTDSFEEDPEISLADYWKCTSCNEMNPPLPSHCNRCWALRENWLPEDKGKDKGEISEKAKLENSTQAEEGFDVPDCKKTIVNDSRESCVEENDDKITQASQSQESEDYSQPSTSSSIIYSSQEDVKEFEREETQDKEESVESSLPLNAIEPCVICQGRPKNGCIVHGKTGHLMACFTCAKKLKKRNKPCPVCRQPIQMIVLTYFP
T cruzi inh – inhibitors of intracellular T. cruzi growth, primary screen, luminescence, NIH3T3 host cells; T. cruzi beta-gal in NIH3T3, 90 h; inhibition, % (test concentration not listed); 300,000 compounds, 1.4% hits; AID 1885, 2009;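 active = mean inhibition across valid replicates above about 55%, limit read from the data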;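 also: signal also drops with host cell toxicity which is not excluded here; 0% = plate median of DMSO wells and 100% = zero luminescence signal; higher percent means less beta-gal luminescence so fewer parasites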
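Material: NIH/3T3 host cells with β-galactosidase reporter T. cruzi; Input: 5,000 host fibroblasts per well; Medium: DMEM, 2% fetal bovine serum; Compound: 50 nL DMSO compound solution per well; Schedule: 3 h host attachment, then at least 90 h co-culture; Detection: luminescent β-galactosidase signal after 60 min lysis.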
Mdm2-MdmX conf – Mdm2-MdmX complex disruptors, retested hits, confirmation, luminescence, single concentration; 10,000 compounds, 55% hits; shares compounds with Mdm2-MdmX inh; inhibition, % at 8 µM; AID 489028, 2010; Mdm2-MdmX binding, luminescent assay; in the data active = inhibition above about 40%
Full FLuc ctr – full-length luciferase signal inhibition, confirmation, counter-screen for Mdm2/MdmX interaction inhibitor project, cell-based, single concentration, SaOS-2 | shares compounds with Mdm2-MdmX inh | SaOS-2 full-length luciferase counterscreen, luminescence | inhibition, % at 8 µM | 6,200 compounds, 77% hits | AID 504607, 2011;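 active = mean inhibition at 8 µM reaching about 37%, which flags the compound as non-specific, limit read from the data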;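 also: p53-null SaOS-2 cells with luciferase driven by a doxycycline-inducible promoter; compound on cells about two nights before reading with doxycycline added after day one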
* = called active by the depositor; ? = inconclusive; . = no result given; + = active, no number. In the library only some 9.4% were active in any assay of this set; here they are far more common.

SMILES	CSC inhib	SKKanGAS inh	Beta cell apopt	L major viab	Mdm2-MdmX inh	T cruzi inh	Mdm2-MdmX conf	Full FLuc ctr
CCN(c1ccc(OC)cc1)S(=O)(=O)c1csc(C(=O)N2CCCC2)c1	-12	-11	1	.	30	11	.	.
CCCOc1ccccc1C(=O)N(Cc1ccc(C)o1)C1CCS(=O)(=O)C1 (stereo not given)	-16	-1	-3	.	-10	-8	.	.
COc1cccc(/C(=N/O)C2CC2c2ccc(Cl)cc2)c1 (stereo not given)	24	-16	-7	-5	19	16	.	.
CCCCCN(C(=O)COC(=O)c1ccc(C)cc1)c1c(N)n(CCCC)c(=O)[nH]c1=O	-11	.	-4	.	34	.	.	.
C=C(NC(=O)C(=C)NC(=O)c1csc(C2=NC3c4csc(n4)C4NC(=O)c5csc(n5)C([C@@](C)(O)C(C)O)NC(=O)C5CSC(=N5)/C(=C\C)NC(=O)C(C(C)O)NC(=O)c5csc(n5)[C@]3(CC2)NC(=O)C(C)NC(=O)C(=C)NC(=O)C(C)NC(=O)C(C(C)CC)NC2C=Cc3c(C(C)O)cc(nc3C2O)C(=O)OC4C)n1)C(N)=O (stereo not given in full)	80*	.	-9	.	94*	.	56*	58*
COCCNC(=S)N(CCc1c(C)[nH]c2ccc(F)cc12)Cc1ccco1	17	0	0	.	0	9	.	.
CCCC(=O)OCCNc1cc(SCCC(=O)OC)c2nonc2c1[N+](=O)[O-]	0	3	.	16	25	-8	.	.
Cc1nc(N2CCOCC2)nc(Oc2ccccc2)c1[N+](=O)[O-]	1	-1	-3	.	18	13	.	.
Cc1cccc(OCC(=O)NC(C)C(=O)N/N=C/c2c(OCc3ccccc3)ccc3ccccc23)c1 (stereo not given)	.	23	5	28	76*	-62	36	69*
OC(COC1CCCCC1)CN1CCCCC1 (stereo not given)	2	-8	.	.	8	7	.	.
Cc1ccnc(NC(=O)CSc2cc(=O)n(C)c3ccccc23)c1	?	-5	-15	-4	83*	13	76*	127*
Cc1ccccc1CC(=O)N1CC(C)OC(C)C1 (stereo not given)	-9	-1	2	.	-7	0	.	.
CC(=O)NCC1CCCN(C(=O)c2ccc(OC3CCN(Cc4ccccn4)CC3)cc2)C1 (stereo not given)	.	-1	.	.	2	-12	.	.
Nc1nc(-c2ccccc2)cc(-c2ccccc2O)n1	23	-14	-19	26	80*	0	28	.
O=C(Cc1c(O)c2ccccc2oc1=O)c1ccc(C(F)(F)F)cc1	-3	5	-10	.	13	4	.	.
CC(C)N1CCC(N2CCN(Cc3cnc(-c4ccccc4)s3)CC2CCO)CC1 (stereo not given)	-14	-18	-2	6	7	13	.	.
Cc1cc(C)cc(C(=O)NN2CCOCC2)c1	3	-10	-3	47	-10	0	.	.
O=C(NC(Nc1ncc(S(=O)(=O)c2ccc([N+](=O)[O-])cc2)s1)(C(F)(F)F)C(F)(F)F)c1ccc(Cl)cc1	89*	7	113*	10	97*	27	96*	30
Cc1sc2nc(CN3CCCCC3)nc(N3CCN(C(=O)c4ccco4)CC3)c2c1C	1	8	5	9	8	-9	.	.
CCOc1ccccc1C1c2[nH]c3ccccc3c2C[C@H]2C(=O)N(C3CCN(Cc4ccccc4)CC3)CC(=O)N12 (stereo not given in full)	8	0	7	.	62*	62*	51*	67*
Cn1c(=O)[nH]c(=O)c2c1nc(N/N=C/c1ccncc1)n2Cc1ccc(Cl)cc1	-8	7	3	.	67*	5	15	.
CC(=O)Nc1ccc(C(=O)Nc2nc(-c3cccnc3)cs2)cc1	.	0	-6	14	26	0	.	.
CCOc1ncccc1C(=O)NCCCSc1ccccc1	2	0	-5	.	29	5	.	.
CCN1/C(=C/c2ccc3ccccc3[n+]2CC)C=Cc2ccccc21	44	52*	108*	101*	89*	47	81*	21
COc1ccc2c(-c3ccc(OCCN4CCCCC4)cc3)c(-c3ccccc3OC)sc2c1	.	.	.	.	63*	.	16	.
SMILES	CSC inhib	SKKanGAS inh	Beta cell apopt	L major viab	Mdm2-MdmX inh	T cruzi inh	Mdm2-MdmX conf	Full FLuc ctr
Cc1nonc1NC(=O)CSc1nc(C23CC4CC(CC(C4)C2)C3)nc2ccccc12	29	24	10	.	52*	30	23	.
CC(C)c1ccccc1OCCCCCN1CCOCC1	22	-5	-2	.	4	1	.	.
COc1ccc(OCCSCc2nnc(NC(=O)Nc3ccc(Cl)cc3)s2)cc1	21	1	16	-1	63*	7	3	.
O=C(Cn1cnc2sc(-c3ccccc3)cc2c1=O)NCc1ccco1	44	.	-2	2	46	.	.	.
CC(C)(C)OC(=O)N1CCC2(CC1)Oc1ccc(F)cc1C(=O)C21CC(c2ccccc2)=NO1 (stereo not given)	15	5	4	.	31	29	.	.
NC(=O)c1ccccc1Nc1nc2nc3ccccc3c(=O)n2cc1Br	15	46	-1	.	74*	2	-5	.
O=C(NCC(c1cccs1)N1CCOCC1)c1cn(-c2ccccc2)nc1-c1ccc(Cl)cc1 (stereo not given)	20	16	11	.	63*	22	25	.
CCc1noc(C)c1C(=O)NCCc1ccccc1	-9	-8	-5	.	1	-4	.	.
C#Cc1ccc([C@@H]2C=C(C(=O)N3CCN(Cc4ccccc4)CC3)O[C@H](OCCCCO)C2)cc1	2	7	124*	-4	57*	52	77*	37*
CCCCC(=O)OCC(=O)c1[nH]c(C)c(C(C)=O)c1C	-11	1	1	-9	-4	-15	.	.
Cc1cccc(-c2noc(-c3ccc4c(c3)OCO4)n2)c1	3	1	4	2	-93	0	.	.
CC1CC(C)CN(C(=O)Cn2c(=O)n(CCCC(=O)NCc3ccco3)c(=O)c3sccc32)C1 (stereo not given)	.	-6	1	.	-8	0	.	.
Cc1cc(NC(=O)CSc2nnc3ccc(-c4ccc(F)cc4)nn23)no1	-4	-7	.	.	23	-3	.	.
CCN1CCN(Cc2ccc(NC(=O)c3ccc(C)c(NC(=O)c4nccn4C)c3)cc2C(F)(F)F)CC1	4	1	-4	.	21	11	.	.
COC(=O)c1ccc(C(=O)NC2CCSc3ccccc32)cc1 (stereo not given)	-9	2	-2	.	9	-2	.	.
Cc1cc(NC(=O)CCC(=O)N(Cc2ccccc2)C(C(=O)NC2CCCC2)c2ccco2)no1 (stereo not given)	.	2	-1	.	10	19	.	.
C/C(=N\OCC(=O)Nc1ccccc1Br)c1cccs1	.	10	5	-3	-62	19	.	.
COc1ccc(OC)c(-c2csc(NC(=O)Cn3[nH]c(=O)c4ccccc4c3=O)n2)c1	13	3	23	4	67*	12	83*	50*
